Test system: Fibroblast
Assay: Multiplex assay against human fibroblast
Assay type: toxicity, cell-based
Procedure, shortened: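 Tubulin, mitochondrial-mass and membrane-permeability phenotypes are per cents of healthy-nucleus cells. Cells were gated by CellPathfinder machine learning into Hoechst high-intensity objects or normal cells, normal cells into healthy, pyknosed or fragmented nuclei, and pyknosed cells into mitotic or apoptotic. Before that, live cells stained at seeding with Hoechst33342, BioTracker Green Microtubule Cytoskeleton Dye, MitoTracker Red and Annexin V Alexa Fluor 680 were imaged on a CQ1 microscope at 37°C and 5% CO2 after compound addition.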

[1] = 12 h, 1 µM, compound concentration 1 uM, replicate 1
[2] = 12 h, 1 µM, compound concentration 1 uM, replicate 2
[3] = 12 h, 10 µM, compound concentration 10 uM, replicate 1
[4] = 12 h, 10 µM, compound concentration 10 uM, replicate 2
[5] = 24 h, 1 µM, compound concentration 1 uM, replicate 1
[6] = 24 h, 1 µM, compound concentration 1 uM, replicate 2
[7] = 24 h, 10 µM, compound concentration 10 uM, replicate 1
[8] = 24 h, 10 µM, compound concentration 10 uM, replicate 2
[9] = 48 h, 1 µM, compound concentration 1 uM, replicate 1
[10] = 48 h, 1 µM, compound concentration 1 uM, replicate 2
[11] = 48 h, 10 µM, compound concentration 10 uM, replicate 1
[12] = 48 h, 10 µM, compound concentration 10 uM, replicate 2

## CN1CCN2c3ccccc3Cc3ccccc3C2C1.Cl (stereo unspecified) [MIANSERIN HYDROCHLORIDE]
[1]
  Population Apoptotic (%): 55%
  Population Fragmented Nuclei (%): 28%
  Population Healthy Nuclei (%): 56%
  Population Hoechst High Intensity Objects (%): 2%
  Population Membrane Permeable-Phenotype (%): 1%
  Population Mitochondria Different-Phenotype (%): 0%
  Population Mitotic Cells (%): 45%
  Population Normal (%): 97%
  Population Pyknosed Nuclei (%): 14%
  Population Tubulin-Different-Phenotype (%): 31%
  Total Cell Count: 138
[2]
  Population Apoptotic (%): 38%
  Population Fragmented Nuclei (%): 27%
  Population Healthy Nuclei (%): 50%
  Population Hoechst High Intensity Objects (%): 4%
  Population Membrane Permeable-Phenotype (%): 12%
  Population Mitochondria Different-Phenotype (%): 5%
  Population Mitotic Cells (%): 61%
  Population Normal (%): 95%
  Population Pyknosed Nuclei (%): 22%
  Population Tubulin-Different-Phenotype (%): 56%
  Total Cell Count: 119
[3]
  Population Apoptotic (%): 55%
  Population Fragmented Nuclei (%): 15%
  Population Healthy Nuclei (%): 68%
  Population Hoechst High Intensity Objects (%): 5%
  Population Membrane Permeable-Phenotype (%): 1%
  Population Mitochondria Different-Phenotype (%): 3%
  Population Mitotic Cells (%): 44%
  Population Normal (%): 94%
  Population Pyknosed Nuclei (%): 15%
  Population Tubulin-Different-Phenotype (%): 14%
  Total Cell Count: 126
[4]
  Population Apoptotic (%): 33%
  Population Fragmented Nuclei (%): 24%
  Population Healthy Nuclei (%): 48%
  Population Hoechst High Intensity Objects (%): 6%
  Population Membrane Permeable-Phenotype (%): 3%
  Population Mitochondria Different-Phenotype (%): 7%
  Population Mitotic Cells (%): 66%
  Population Normal (%): 93%
  Population Pyknosed Nuclei (%): 27%
  Population Tubulin-Different-Phenotype (%): 40%
  Total Cell Count: 116
[5]
  Population Apoptotic (%): 52%
  Population Fragmented Nuclei (%): 32%
  Population Healthy Nuclei (%): 55%
  Population Hoechst High Intensity Objects (%): 2%
  Population Membrane Permeable-Phenotype (%): 0%
  Population Mitochondria Different-Phenotype (%): 2%
  Population Mitotic Cells (%): 47%
  Population Normal (%): 97%
  Population Pyknosed Nuclei (%): 12%
  Population Tubulin-Different-Phenotype (%): 29%
  Total Cell Count: 143
[6]
  Population Apoptotic (%): 36%
  Population Fragmented Nuclei (%): 30%
  Population Healthy Nuclei (%): 50%
  Population Hoechst High Intensity Objects (%): 3%
  Population Membrane Permeable-Phenotype (%): 6%
  Population Mitochondria Different-Phenotype (%): 1%
  Population Mitotic Cells (%): 63%
  Population Normal (%): 96%
  Population Pyknosed Nuclei (%): 19%
  Population Tubulin-Different-Phenotype (%): 53%
  Total Cell Count: 119
[7]
  Population Apoptotic (%): 61%
  Population Fragmented Nuclei (%): 14%
  Population Healthy Nuclei (%): 73%
  Population Hoechst High Intensity Objects (%): 5%
  Population Membrane Permeable-Phenotype (%): 0%
  Population Mitochondria Different-Phenotype (%): 1%
  Population Mitotic Cells (%): 38%
  Population Normal (%): 95%
  Population Pyknosed Nuclei (%): 11%
  Population Tubulin-Different-Phenotype (%): 11%
  Total Cell Count: 120
[8]
  Population Apoptotic (%): 48%
  Population Fragmented Nuclei (%): 31%
  Population Healthy Nuclei (%): 47%
  Population Hoechst High Intensity Objects (%): 4%
  Population Membrane Permeable-Phenotype (%): 10%
  Population Mitochondria Different-Phenotype (%): 5%
  Population Mitotic Cells (%): 52%
  Population Pyknosed Nuclei (%): 20%
  Population Tubulin-Different-Phenotype (%): 53%
  Total Cell Count: 127
[9]
  Population Apoptotic (%): 78%
  Population Fragmented Nuclei (%): 35%
  Population Healthy Nuclei (%): 55%
  Population Hoechst High Intensity Objects (%): 2%
  Population Membrane Permeable-Phenotype (%): 0%
  Population Mitochondria Different-Phenotype (%): 2%
  Population Mitotic Cells (%): 21%
  Population Normal (%): 97%
  Population Pyknosed Nuclei (%): 9%
  Population Tubulin-Different-Phenotype (%): 35%
  Total Cell Count: 151
[10]
  Population Apoptotic (%): 46%
  Population Fragmented Nuclei (%): 36%
  Population Healthy Nuclei (%): 51%
  Population Hoechst High Intensity Objects (%): 3%
  Population Membrane Permeable-Phenotype (%): 3%
  Population Mitochondria Different-Phenotype (%): 10%
  Population Mitotic Cells (%): 53%
  Population Normal (%): 96%
  Population Pyknosed Nuclei (%): 11%
  Population Tubulin-Different-Phenotype (%): 50%
  Total Cell Count: 116
[11]
  Population Apoptotic (%): 57%
  Population Fragmented Nuclei (%): 15%
  Population Healthy Nuclei (%): 71%
  Population Hoechst High Intensity Objects (%): 5%
  Population Membrane Permeable-Phenotype (%): 0%
  Population Mitochondria Different-Phenotype (%): 2%
  Population Mitotic Cells (%): 42%
  Population Normal (%): 94%
  Population Pyknosed Nuclei (%): 12%
  Population Tubulin-Different-Phenotype (%): 16%
  Total Cell Count: 115
[12]
  Population Apoptotic (%): 38%
  Population Fragmented Nuclei (%): 29%
  Population Healthy Nuclei (%): 55%
  Population Hoechst High Intensity Objects (%): 3%
  Population Membrane Permeable-Phenotype (%): 10%
  Population Mitochondria Different-Phenotype (%): 1%
  Population Mitotic Cells (%): 61%
  Population Normal (%): 96%
  Population Pyknosed Nuclei (%): 14%
  Population Tubulin-Different-Phenotype (%): 37%
  Total Cell Count: 125

## Nc1nc(CC(=O)Nc2ccc(CCNC[C@H](O)c3ccccc3)cc2)cs1 [MIRABEGRON]
[1]
  Population Apoptotic (%): 53%
  Population Fragmented Nuclei (%): 19%
  Population Healthy Nuclei (%): 62%
  Population Hoechst High Intensity Objects (%): 5%
  Population Membrane Permeable-Phenotype (%): 0%
  Population Mitochondria Different-Phenotype (%): 6%
  Population Mitotic Cells (%): 46%
  Population Normal (%): 94%
  Population Pyknosed Nuclei (%): 18%
  Population Tubulin-Different-Phenotype (%): 25%
  Total Cell Count: 164
[2]
  Population Apoptotic (%): 31%
  Population Fragmented Nuclei (%): 27%
  Population Healthy Nuclei (%): 52%
  Population Hoechst High Intensity Objects (%): 4%
  Population Membrane Permeable-Phenotype (%): 9%
  Population Mitochondria Different-Phenotype (%): 12%
  Population Mitotic Cells (%): 68%
  Population Normal (%): 95%
  Population Pyknosed Nuclei (%): 19%
  Population Tubulin-Different-Phenotype (%): 46%
  Total Cell Count: 189
[3]
  Population Apoptotic (%): 46%
  Population Fragmented Nuclei (%): 15%
  Population Healthy Nuclei (%): 75%
  Population Hoechst High Intensity Objects (%): 3%
  Population Membrane Permeable-Phenotype (%): 0%
  Population Mitochondria Different-Phenotype (%): 4%
  Population Mitotic Cells (%): 53%
  Population Normal (%): 96%
  Population Pyknosed Nuclei (%): 9%
  Population Tubulin-Different-Phenotype (%): 19%
  Total Cell Count: 171
[4]
  Population Apoptotic (%): 30%
  Population Fragmented Nuclei (%): 31%
  Population Healthy Nuclei (%): 41%
  Population Hoechst High Intensity Objects (%): 5%
  Population Membrane Permeable-Phenotype (%): 1%
  Population Mitochondria Different-Phenotype (%): 3%
  Population Mitotic Cells (%): 69%
  Population Normal (%): 94%
  Population Pyknosed Nuclei (%): 27%
  Population Tubulin-Different-Phenotype (%): 45%
  Total Cell Count: 137
[5]
  Population Apoptotic (%): 59%
  Population Fragmented Nuclei (%): 17%
  Population Healthy Nuclei (%): 64%
  Population Hoechst High Intensity Objects (%): 5%
  Population Membrane Permeable-Phenotype (%): 1%
  Population Mitochondria Different-Phenotype (%): 4%
  Population Mitotic Cells (%): 40%
  Population Normal (%): 94%
  Population Pyknosed Nuclei (%): 18%
  Population Tubulin-Different-Phenotype (%): 28%
  Total Cell Count: 156
[6]
  Population Apoptotic (%): 58%
  Population Fragmented Nuclei (%): 27%
  Population Healthy Nuclei (%): 57%
  Population Membrane Permeable-Phenotype (%): 9%
  Population Mitochondria Different-Phenotype (%): 7%
  Population Mitotic Cells (%): 41%
  Population Pyknosed Nuclei (%): 14%
  Population Tubulin-Different-Phenotype (%): 45%
  Total Cell Count: 179
[7]
  Population Apoptotic (%): 53%
  Population Fragmented Nuclei (%): 15%
  Population Healthy Nuclei (%): 75%
  Population Hoechst High Intensity Objects (%): 2%
  Population Membrane Permeable-Phenotype (%): 0%
  Population Mitochondria Different-Phenotype (%): 4%
  Population Mitotic Cells (%): 46%
  Population Normal (%): 97%
  Population Pyknosed Nuclei (%): 8%
  Population Tubulin-Different-Phenotype (%): 24%
  Total Cell Count: 181
[8]
  Population Apoptotic (%): 55%
  Population Fragmented Nuclei (%): 29%
  Population Healthy Nuclei (%): 48%
  Population Hoechst High Intensity Objects (%): 4%
  Population Membrane Permeable-Phenotype (%): 4%
  Population Mitochondria Different-Phenotype (%): 6%
  Population Mitotic Cells (%): 44%
  Population Normal (%): 95%
  Population Pyknosed Nuclei (%): 21%
  Population Tubulin-Different-Phenotype (%): 44%
  Total Cell Count: 131
[9]
  Population Apoptotic (%): 76%
  Population Fragmented Nuclei (%): 23%
  Population Healthy Nuclei (%): 60%
  Population Hoechst High Intensity Objects (%): 7%
  Population Membrane Permeable-Phenotype (%): 2%
  Population Mitochondria Different-Phenotype (%): 6%
  Population Mitotic Cells (%): 23%
  Population Normal (%): 92%
  Population Pyknosed Nuclei (%): 15%
  Population Tubulin-Different-Phenotype (%): 28%
  Total Cell Count: 176
[10]
  Population Apoptotic (%): 50%
  Population Fragmented Nuclei (%): 40%
  Population Healthy Nuclei (%): 52%
  Population Hoechst High Intensity Objects (%): 2%
  Population Membrane Permeable-Phenotype (%): 4%
  Population Mitochondria Different-Phenotype (%): 10%
  Population Mitotic Cells (%): 50%
  Population Normal (%): 97%
  Population Pyknosed Nuclei (%): 7%
  Population Tubulin-Different-Phenotype (%): 32%
  Total Cell Count: 195
[11]
  Population Apoptotic (%): 64%
  Population Fragmented Nuclei (%): 18%
  Population Healthy Nuclei (%): 74%
  Population Hoechst High Intensity Objects (%): 4%
  Population Membrane Permeable-Phenotype (%): 0%
  Population Mitochondria Different-Phenotype (%): 4%
  Population Mitotic Cells (%): 35%
  Population Normal (%): 95%
  Population Pyknosed Nuclei (%): 7%
  Population Tubulin-Different-Phenotype (%): 21%
  Total Cell Count: 194
[12]
  Population Apoptotic (%): 75%
  Population Fragmented Nuclei (%): 39%
  Population Healthy Nuclei (%): 48%
  Population Hoechst High Intensity Objects (%): 3%
  Population Membrane Permeable-Phenotype (%): 6%
  Population Mitochondria Different-Phenotype (%): 6%
  Population Mitotic Cells (%): 25%
  Population Normal (%): 96%
  Population Pyknosed Nuclei (%): 12%
  Population Tubulin-Different-Phenotype (%): 51%
  Total Cell Count: 132
